These results are taken from ChEMBL document CHEMBL1121930, “Design of more potent antagonists of the antidiuretic responses to arginine-vasopressin” (J Med Chem, 1982).

The test system of test [1] is Rattus norvegicus. Description: Antivasopressor effective dose is defined as the dose that reduces the response seen with 2 units of agonist to equal the response seen with 1 unit of agonist administered before antagonist. In kind it is functional. Summed up: (§1)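 Intravenous vasopressor assay in phenoxybenzamine-treated rats under urethane anesthesia, agonist USP posterior pituitary reference standard. Effective dose (nmol/kg) cuts the response to 2x units of agonist to that of 1x units given before the antagonist. pA2 = −log(effective dose / 67 mL/kg).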

For test [2], the system named is Rattus norvegicus. The test is described as follows: Effective dose is defined as the dose that reduces the response seen with 2 units of agonist to equal the response seen with 1 unit of agonist administered before antagonist. In kind it is functional.
The test system of test [3] is Rattus norvegicus. Description: In vivo pA2 value represent the negative logarithm of the effective dose divided by the estimated volume of distribution (67 mL/kg). In kind it is functional, organism-based.
For test [4], the system named is Rattus norvegicus. Description: Antidiuretic effective dose is expressed as the dose that reduces the response seen with 2 units of agonist to equal the response seen with 1 unit of agonist administered before antagonist. In kind it is functional, Urine. Summed up: (§2)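 Rats under ethanol anesthesia, agonist USP posterior pituitary reference standard. Agonist injected 20 and 50 min after the antagonist. Responses at 20 min were used, or at 50 min for analogues that inhibited more then. Each antagonist was given at two doses, one above and one below the effective dose (nmol/kg). pA2 = −log(effective dose / 67 mL/kg).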

The test system of test [5] is Rattus norvegicus. The test is described as follows: Antivasopressor effective dose is expressed as the dose that reduces the response seen with 2 units of agonist to equal the response seen with 1 unit of agonist administered before antagonist. Type of test: functional. Put shortly:
as §1

Test [6] deals with Rattus norvegicus. The test is described as follows: In vivo pA2 value represent the negative logarithm of the antidiuretic effective dose divided by the estimated volume of distribution (67 mL/kg). In kind it is functional, organism-based. The settings on record: Urine, read-out: pA2 (converted). Summed up: as §2
In test [7] the test system is Rattus norvegicus. The test is described as follows: In vivo pA2 value represent the negative logarithm of the anti-vasopressor effective dose divided by the estimated volume of distribution (67 mL/kg). In kind it is functional, organism-based. The following applies: read-out: pA2 (converted). Summed up: as §1
In test [8] the test system is Rattus norvegicus. Description: Effective dose is defined as the dose that reduces the response seen with 2 units of agonist to equal the response seen with 1 unit of agonist administered before antagonist; agonist. In kind it is functional, organism-based. The settings on record: filed as agonist.

The structures appear in SMILES notation. Where “and” joins values, the source holds several entries; their conditions need not be identical. Identical values can stand only once. *1 amine or outer side, *2 acyl side, *3 side chain or, on linkers, in order; H or OH if unused. Where a SMILES comes first, the peptide text is derived from it. Bridges are numbered along the chain shown (N, C = ends). [ ]: non-standard residue; d: D form. The star is where a group is joined. X1 = O=C(CC1(S[*:2])CCCCC1)[*:1]; Propyl = CCC*; iPr = CC(C)*

As for `CC(C)[C@@H]1NC(=O)[C@H](Cc2ccccc2)NC(=O)[C@H](Cc2ccc(O)cc2)NC(=O)CC2(CCCCC2)SSC[C@@H](C(=O)N2CCC[C@H]2C(=O)N[C@H](CCCN=C(N)N)C(=O)NCC(N)=O)NC(=O)[C@H](CC(N)=O)NC1=O`, the Effective dose with Rattus norvegicus [1] was determined as 1.5 nM/kg.
Turning to `CC(C)[C@@H]1NC(=O)[C@H](Cc2ccccc2)NC(=O)[C@@H](Cc2ccc(O)cc2)NC(=O)CC2(CCCCC2)SSC[C@@H](C(=O)N2CCC[C@H]2C(=O)N[C@@H](CCCN=C(N)N)C(=O)NCC(N)=O)NC(=O)[C@H](CC(N)=O)NC1=O`, the Effective dose stood at 0.29 nM/kg in the test on Rattus norvegicus [1] and 2.2 nM/kg with Rattus norvegicus [2].
In general, pA2 refers to a measure of antagonist potency on a negative log scale. Turning to `CCOc1ccc(C[C@@H]2NC(=O)CC3(CCCCC3)SSC[C@@H](C(=O)N3CCC[C@H]3C(=O)N[C@@H](CCCN=C(N)N)C(=O)NCC(N)=O)NC(=O)[C@H](CC(N)=O)NC(=O)[C@H](C(C)C)NC(=O)[C@H](Cc3ccccc3)NC2=O)cc1` (Y(Et)FVNCPRG-NH2; linker N-5 via X1), the Effective dose in the test with Rattus norvegicus [1] turned out to be 0.45 nM/kg; in the test on Rattus norvegicus [2], 1.1 nM/kg. The pA2 in the test on Rattus norvegicus [3] was 7.81 and 8.22.
Take `CCOc1ccc(C[C@@H]2NC(=O)CC3(CCCCC3)SSC[C@@H](C(=O)N3CCC[C@H]3C(=O)N[C@H](CCCN=C(N)N)C(=O)NCC(N)=O)NC(=O)[C@H](CC(N)=O)NC(=O)[C@H](C(C)C)NC(=O)[C@H](Cc3ccccc3)NC2=O)cc1` (Y(Et)FVNCP[dR]G-NH2; linker N-5 via X1): the Effective dose with Rattus norvegicus [1] worked out at 0.88 nM/kg; in the test on Rattus norvegicus [2] it was 1.8 nM/kg.
The corresponding values for `COc1ccc(C[C@@H]2NC(=O)CC3(CCCCC3)SSC[C@@H](C(=O)N3CCC[C@H]3C(=O)N[C@@H](CCCN=C(N)N)C(=O)NCC(N)=O)NC(=O)[C@H](CC(N)=O)NC(=O)[C@H](C(C)C)NC(=O)[C@H](Cc3ccccc3)NC2=O)cc1` (Y(Me)FVNCPRG-NH2; linker N-5 via X1) are 0.23 nM/kg and 1.2 nM/kg.
Take `COc1ccc(C[C@@H]2NC(=O)CC3(CCCCC3)SSC[C@@H](C(=O)N3CCC[C@H]3C(=O)N[C@H](CCCN=C(N)N)C(=O)NCC(N)=O)NC(=O)[C@H](CC(N)=O)NC(=O)[C@H](C(C)C)NC(=O)[C@H](Cc3ccccc3)NC2=O)cc1` (Y(Me)FVNCP[dR]G-NH2; linker N-5 via X1): the Effective dose was 4.9 nM/kg in the test with Rattus norvegicus [4] and 0.54 nM/kg with Rattus norvegicus [5]. Further, the Kb in the test with Rattus norvegicus [6] is 64.6 nM; in the test on Rattus norvegicus [7] it was 7.94 nM.
In the case of `CCCOc1ccc(C[C@@H]2NC(=O)CC3(CCCCC3)SSC[C@@H](C(=O)N3CCC[C@H]3C(=O)N[C@@H](CCCN=C(N)N)C(=O)NCC(N)=O)NC(=O)[C@H](CC(N)=O)NC(=O)[C@H](C(C)C)NC(=O)[C@H](Cc3ccccc3)NC2=O)cc1` (Y(Propyl)FVNCPRG-NH2; linker N-5 via X1), the Effective dose in the test with Rattus norvegicus [1] worked out at 0.51 nM/kg; in the test on Rattus norvegicus [2], 1.7 nM/kg.
On the same counts, the results for `CC(C)Oc1ccc(C[C@@H]2NC(=O)CC3(CCCCC3)SSC[C@@H](C(=O)N3CCC[C@H]3C(=O)N[C@@H](CCCN=C(N)N)C(=O)NCC(N)=O)NC(=O)[C@H](CC(N)=O)NC(=O)[C@H](C(C)C)NC(=O)[C@H](Cc3ccccc3)NC2=O)cc1` (Y(iPr)FVNCPRG-NH2; linker N-5 via X1) are 0.28 nM/kg and 1.6 nM/kg.
On the same counts, the results for `CC(C)Oc1ccc(C[C@@H]2NC(=O)CC3(CCCCC3)SSC[C@@H](C(=O)N3CCC[C@H]3C(=O)N[C@H](CCCN=C(N)N)C(=O)NCC(N)=O)NC(=O)[C@H](CC(N)=O)NC(=O)[C@H](C(C)C)NC(=O)[C@H](Cc3ccccc3)NC2=O)cc1` (Y(iPr)FVNCP[dR]G-NH2; linker N-5 via X1) are 0.46 nM/kg and 2.2 nM/kg.
In the test with Rattus norvegicus [1], `CC(C)[C@@H]1NC(=O)[C@H](Cc2ccccc2)NC(=O)[C@H](Cc2ccc(O)cc2)NC(=O)CC2(CCCCC2)SSC[C@@H](C(=O)N2CCC[C@H]2C(=O)N[C@@H](CCCN=C(N)N)C(=O)NCC(N)=O)NC(=O)[C@H](CC(N)=O)NC1=O` (stereo in doubt) [listing 1 of 2 here] returned an Effective dose of 0.76 nM/kg.
Regarding `CC(C)[C@@H]1NC(=O)[C@H](Cc2ccccc2)NC(=O)[C@H](Cc2ccc(O)cc2)NC(=O)CC2(CCCCC2)SSC[C@@H](C(=O)N2CCC[C@H]2C(=O)N[C@@H](CCCN=C(N)N)C(=O)NCC(N)=O)NC(=O)[C@H](CC(N)=O)NC1=O` (stereo in doubt) [listing 2 of 2 here], the Effective dose result in the test on Rattus norvegicus [8] was “Agonist”.
Take `CC(C)[C@@H]1NC(=O)[C@H](Cc2ccccc2)NC(=O)[C@H](Cc2ccc(O)cc2)NC(=O)CC2(CCCCC2)SSC[C@@H](C(=O)N2CCC[C@H]2C(=O)N[C@@H](CCCN=C(N)N)C(=O)NCC(N)=O)NC(=O)[C@H](CC(N)=O)NC1=O` (stereo in doubt; 9): the Effective dose in the test on Rattus norvegicus [1] is 0.6 nM/kg; in the test on Rattus norvegicus [2], 6.3 nM/kg.
